Results: publication PMC3417756 (Bioorganic & medicinal chemistry, 2012)

Tests used:
[1] = MTT cytotoxicity assay in murine macrophage cells; assay type: cell-based; conditions: mouse, RAW 264.7 murine macrophage cells
phosphorylation of IκBα = assay: Western blot analysis of phosphorylation of IκBα in RAW264.7 cells; assay type: cell-based, mouse; conditions: increasing concentrations, in the presence of LPS, 4 hr
Outline: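 Cells were grown to near confluency and dosed with LPS plus compound at 37 °C. Lysates were made in SDS/2-mercaptoethanol loading buffer, sonicated 15 s and heated at 99.9 °C for 5 min. Proteins were run on 4–15% polyacrylamide SDS gels and transferred to membrane, which was blocked with 5% milk for 1 h. Probes were anti-phospho-IκB and anti-IκB (1:1000) with HRP secondary (1:3000, 1 h, room temperature), detected by chemiluminescence on X-ray film; β-actin served as control.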

RAW 264.7 cells = assay: MTT cytotoxicity assay in murine macrophage cells; assay type: cell-based
NF-κB = assay: LPS-induced NF-κB luciferase reporter assay in RAW264.7 cells; assay type: cell-based; conditions: Mus musculus, RAW264.7, read-out: inhibition of NF-κB
Outline: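 RAW264.7 cells stably transfected with an NF-κB luciferase reporter were seeded at 5 × 10^4 cells per well in 96-well plates. After 24 h recovery, cells were exposed to test compound plus LPS (100 ng/mL) for 18 h. Lysates were mixed with luciferase assay reagent and luminescence was read. IC50 is given as mean ± SE, n = 3.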

[2] = system: nitric oxide (NO) production; assay: Griess assay of LPS stimulated nitric oxide production in RAW264.7 cells; assay type: cell-based, murine; conditions: concentrations up to 10 μM
Outline: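 RAW264.7 cells were plated in RPMI1640 and held 24 h at 37 °C. Medium was replaced, then compound and E. coli 055:B5 LPS were added. Culture supernatant was reacted with Griess reagent (0.5% sulfanilamide, 0.05% N-1-naphthylethylenediamine dihydrochloride, 2.5% H3PO4) for 30 min at room temperature in the dark. Absorbance was read at 530 nm and converted to nitrite using a sodium nitrite standard curve.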

iNOS = assay: qPCR of LPS-induced iNOS expression in RAW264.7 cells; assay type: cell-based, mouse; conditions: concentrations up to 10 μM; data not shown
Outline: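 RAW264.7 cells were co-treated with LPS (100 ng/mL) and compound at 0.01–10 μM. Total RNA (0.5 μg) was DNase I-treated and reverse transcribed, and cDNAs were pooled per condition. SYBR Green real-time PCR array was normalised to GAPDH. Data come from three independent experiments and were compared by one-way ANOVA (p<0.05).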

HCT-116 cells = assay: Human colon tumor HCT-116 cytotoxicity assay; assay type: cell-based; conditions: HCT-116, read-out: IC50 HCT-116

SMILES | IC50 at 18 h [1] [µM] | IκBα phosphorylation (phosphorylation of IκBα) | cytotoxicity to RAW 264.7 macrophage immune cells (in words) (RAW 264.7 cells) | IC50 (NF-κB) [µM] | inhibition of LPS stimulated NO production [2] | effect on iNOS expression (iNOS) | IC50 (HCT-116 cells) [µM]
CCC(C)/C=C/[C@@H](O)[C@H](O)[C@@H](O)[C@@H](OC)C(=O)N[C@H]1CCCCNC1=O (stereo partly shown) [compound 13, bengamide E’] | > 50 | – | – | – | – | – | –
CCCCCCCCCCCCCC(=O)O[C@H]1CC[C@H](NC(=O)[C@H](OC)[C@H](O)[C@@H](O)[C@H](O)/C=C/C(C)C)C(=O)N(C)C1 [compound 7, bengamide B] | > 50 | clear decrease in the levels of observed IκBα phosphorylation | without cytotoxicity | 0.09 | Neither 6 nor 7 showed NO inhibition activity | Neither 6 nor 7 showed NO inhibition activity or an effect on iNOS expression | –
CC1=C(O)C(=O)C=C2C1=CC=C1[C@@]2(C)CC[C@@]2(C)[C@@H]3C[C@](C)(C(=O)O)CC[C@]3(C)CC[C@]12C [compound 5, celastrol, reference compound] | > 50 | – | – | – | – | – | –
CO[C@@H](C(=O)N[C@H]1CCCCNC1=O)[C@H](O)[C@@H](O)[C@H](O)/C=C/C(C)C [compound 8, bengamide E] | > 50 | clear decrease in the levels of observed IκBα phosphorylation | – | – | – | – | –
CCC(C)/C=C/[C@@H](O)[C@H](O)[C@@H](O)[C@@H](OC)C(=O)N[C@H]1CCCCN(C)C1=O (stereo partly shown) [compound 14, bengamide F’] | > 50 | – | – | – | – | – | 5.1
CCCCCCCCCCCCCC(=O)O[C@H]1CC[C@H](NC(=O)[C@H](OC)[C@H](O)[C@@H](O)[C@H](O)/C=C/C(C)C)C(=O)NC1 [compound 6, bengamide A] | > 50 | clear decrease in the levels of observed IκBα phosphorylation | without cytotoxicity | 0.08 | Neither 6 nor 7 showed NO inhibition activity | Neither 6 nor 7 showed NO inhibition activity or an effect on iNOS expression | –
CO[C@@H](C(=O)N[C@H]1CC[C@@H](OC(=O)C2CCCCC2)CN(C)C1=O)[C@H](O)[C@@H](O)[C@H](O)/C=C/C(C)(C)C [compound 12, LAF 389, reference compound] | > 50 | – | – | – | – | – | –
